What all share (type): cell membranes
The species entered for experiment [1] is Rattus norvegicus. The experiment can be described thus: Displacement of [3H]strychnine from Wistar rat glycine receptor in spinal cord membrane. An outline of the steps:
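Male Wistar rat spinal cord crude synaptic membranes, washed in 50 mM Tris-HCl pH 7.4 and pre-spun in buffer with 200 mM KSCN. Binding in 50 mM Tris-HCl plus 200 mM KSCN with 3 nM [3H]strychnine, 0 °C for 35 min. Duplicate aliquots were vacuum-filtered on GF/B filters and counted by scintillation. Nonspecific binding was taken with 2 mM glycine. Displacement curves were fitted (Eq. 2) for K_A and α; 3–6 experiments.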

The nature of experiment [2]: (§1) Displacement of [3H]strychnine from Wistar rat glycine receptor in spinal cord membrane in presence of 10 uM glycine. In short, it runs like this:
(§2)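 Rat spinal cord synaptic membrane [3H]strychnine (3 nM) binding in 50 mM Tris-HCl/200 mM KSCN, 0 °C, 35 min, with 10 μM glycine present during test-ligand displacement. Filtration on GF/B, scintillation counting. Nonspecific binding was defined by 2 mM glycine. IC50 and slope come from concentration-displacement curves; three experiments.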
For orientation: In a radioligand displacement assay an active substance lowers the binding of a labelled ligand.

The species named for experiment [3] is Rattus norvegicus. The experiment is described as §1. In short, it runs like this: as §2

For `CN1[C@@H]2CC[C@H]1C[C@@H](OC(=O)/C=C/C(=O)O[C@H]1C[C@H]3CC[C@@H](C1)N3C)C2`, the K in experiment [1] was found to be 7.5 µM.

`O=C(O[C@@H]1C[C@H]2CC[C@@H](C1)N2)c1cccnc1` gave a K in experiment [1] of 0.082 µM.

Turning to `CCN1[C@@H]2CC[C@H]1C[C@@H](OC(=O)CCC(=O)O[C@H]1C[C@H]3CC[C@@H](C1)N3CC)C2`, the K in experiment [1] was more than 100 µM.

In general, IC50 refers to the point on the concentration scale where inhibition reaches its midpoint. Regarding `O=C(OC1CC2CCC(C1)N2)c1c[nH]c2ccccc12` (stereo not drawn) [NORTROPISETRON], the K in experiment [1] came to 0.017 µM. For the same compound, the IC50 in experiment [2] was found to be 9.3 nM. Moreover, the Activity in experiment [3] came to 60%.

With `CN1[C@@H]2CC[C@H]1C[C@H](OC(=O)c1cccnc1)C2`, in experiment [1], the K worked out at 2.2 µM.

In turn, `O=C(O[C@@H]1C[C@@H]2N[C@H](C1)[C@@H]1O[C@@H]12)[C@H](CO)c1ccccc1` returned a K in experiment [1] of 8 µM.

In experiment [1], `CN1[C@@H]2CC[C@H]1C[C@H](OC(=O)c1ccc(Cl)nc1)C2` registered a K of 5.7 µM.

With `CN1[C@@H]2CC[C@H]1C[C@H](OC(=O)c1ccc(C(=O)O[C@H]3C[C@H]4CC[C@@H](C3)N4C)cc1)C2`, the K in experiment [1] is 24.6 µM.

Compound `CN1[C@@H]2CC[C@H]1C[C@H](OC(=O)c1cccc(C(=O)O[C@H]3C[C@H]4CC[C@@H](C3)N4C)c1)C2` returned a K in experiment [1] of 0.197 µM.

In turn, `O=C(O[C@H]1C[C@H]2CC[C@@H](C1)N2)C1c2ccccc2Oc2ccccc21` came in with a K in experiment [1] of 3.1 µM.

Consider `CN1[C@@H]2CCC[C@H]1C[C@H](OC(=O)/C=C/C(=O)O[C@@H]1C[C@H]3CCC[C@@H](C1)N3C)C2`, for which, in experiment [1], the K was 20.8 µM.
